The record followed here is ChEMBL document CHEMBL3259808, “Optimization of antitrypanosomatid agents: identification of nonmutagenic drug candidates with in vivo activity” (J Med Chem, 2014).

Activity calls are given as the source filed them.

The subject of data set [1] is Trypanosoma cruzi. The experiment in a line: Antitrypanosomal activity against Trypanosoma cruzi CL Brener infected in BALB/c mouse assessed as decrease in plasmodial antibodies at 214 umol/kg/day, po for 14 days administered in cholesterol/surfactant/phosphate buffer measured on day 60 by ELISA. The data set is classed as functional, organism-based. As to conditions: in the assay text read “anti-Trypanosoma cruzi antibodies” for “plasmodial antibodies”. Put shortly: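 Infected male BALB/c mice (n = 7/group) were dosed orally for 14 days from day 6 post-infection in cholesterol/surfactant/phosphate buffer pH 7.4 microemulsion; the control group received vehicle. Anti-T. cruzi antibodies were measured by ELISA (each serum tested twice) at days 30 and 60 post-infection and compared with untreated animals and a healthy-animal cutoff.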

Data set [2] can be described thus: Selectivity index, ratio of IC50 for African green monkey Vero cells to IC50 for Trypanosoma cruzi Sylvio X-10 amastigotes. The format is toxicity, cell-based. As to conditions: read-out: Ratio IC50. A digest of the protocol:
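VERO cytotoxicity: cells exposed 48 h at 37 °C, 5% CO2 to serial dilutions from a maximum of 2000 μM (DMSO stocks; DMSO <0.1% control); growth inhibition read by MTT at 570 nm. Amastigote IC50: Sylvio X-10-infected VERO cells, five doses, infected cells counted among 300 (Giemsa), quadruplicate, three experiments, sigmoidal fit. SI = IC50 VERO / IC50 amastigote.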

Data set [3] concerns Salmonella typhimurium. Nature of the data set: Mutagenic activity in Salmonella typhimurium TA1535 at 3.09 to 250 ug/plate by Ames test in presence of mouse liver S9 fraction. The format is toxicity, organism-based. As to conditions: salmonella enterica subsp. enterica serovar typhimurium. Put shortly:
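Plate-incorporation Ames test on minimal glucose agar with 500 μL Aroclor-treated mouse liver S9 added. DMSO solutions were tested at five consecutive 3-fold dilutions from the highest non-toxic dose, in triplicate, with a DMSO negative control. Revertants were counted manually; a compound was scored mutagenic when revertants were at least twice the negative control for two or more consecutive doses.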
Background: The Ames test detects mutagens through reverse mutation in bacteria.

A short description of data set [4]: Stability of the compound in aqueous solution assessed as compound remaining at 1 mM at 37 degC after 1 hr by TLC analysis in presence of rat liver microsomal fraction. As to conditions: microsomes, 1000 µM. Put shortly:
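Rat liver cytosolic (100 000g supernatant) and microsomal (100 000g pellet, washed and resuspended in Tris·HCl) fractions, fresh or stored at −80 °C; protein measured by BCA. Compound incubated with the fraction 1 h at 37 °C and analysed by TLC of extracts.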
(Microsomes from liver hold many membrane-bound enzymes, among them those of drug oxidation.)

Data set [5] is described as follows: Selectivity index, ratio of IC50 for human RBC to IC50 for Trypanosoma cruzi Sylvio X-10 amastigotes. Put shortly: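 Hemolysis: washed human erythrocytes (2% w/v in PBS) incubated 24 h at 37 °C with compound at final 50, 100 and 200 μM. Ten replicates per concentration. Hemoglobin release read at 405 nm against water lysis as 100%; amphotericin B 1.5 μM was the positive control. SI = IC50 red cells / parasite IC50 (Sylvio X-10 amastigotes or Tulahuen 2 epimastigotes).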

Data set [6] has as its system Trypanosoma cruzi. Nature of the data set: Antitrypanosomal activity against Trypanosoma cruzi CL Brener infected in BALB/c mouse assessed as peak of maximum parasitemia at 107 umol/kg/day, po for 14 days administered in saline and tween 80 measured up to 60 days relative to control. The data set is classed as functional. A digest of the protocol: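 Male BALB/c mice (30 days old, 25–30 g, SPF) were infected i.p. with 10³ blood trypomastigotes, n = 8/group. Daily oral gavage in saline/Tween 80 (4:1) ran for 14 days from day 6 post-infection; controls received vehicle only. Parasitemia was counted weekly in tail-vein blood by hemocytometer for 60 days, and survival was recorded.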

Data set [7] in a line: Stability of the compound in aqueous solution assessed as compound remaining at 1 mM at pH 7.4 after 1 hr by TLC analysis. The format is physicochemical. As to conditions: aqueous solution, pH 7.4; read-out: Stability. A digest of the protocol: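 DMSO stocks diluted to final 1 mM in KCl·HCl pH 1.0, citrate pH 6.0, Tris·HCl pH 7.4 or borax·HCl pH 9.0 buffer. Incubated 1 h at 37 °C, then ethyl acetate extracts checked by TLC for decomposition products.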

Data set [8] is described as follows: Stability of the compound in eumulgin HRE 40, sodium oleate, soya phosphatidylcholine, cholesterol, and phosphate buffer at pH 7.4 at 4 degC. The format is physicochemical. A digest of the protocol: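 Storage stability of the compound in vehicle V2, a microemulsion of surfactant (Eumulgin HRE 40/sodium oleate/soya phosphatidylcholine, 10%), cholesterol oil phase (10%) and pH 7.4 phosphate buffer (80%), followed over 1 week at 4 °C.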

Data set [9] relates to Trypanosoma cruzi. The experiment in a line: Antitrypanosomal activity against Trypanosoma cruzi Tulahuen 2 epimastigotes assessed as growth inhibition after 5 days. The data set is classed as functional, organism-based. As to conditions: Trypanosoma cruzi, Tulahuen 2, 120 h. Put shortly: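 Epimastigotes were grown axenically at 28 °C in BHI-tryptose with 5% FBS and seeded from a 5–7 day culture at 1 × 10⁶ cells/mL. Drug from a DMSO stock was added (final DMSO ≤0.4%; the control contained 0.4% DMSO). Duplicates were run. A600 was read at day 5, and % inhibition was calculated relative to day-0 and control readings. IC50 = concentration that halves the absorbance ratio.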

Data set [10] deals with Salmonella typhimurium. Nature of the data set: Mutagenic activity in Salmonella typhimurium TA1535 at 3.09 to 250 ug/plate by Ames test. As to conditions: salmonella enterica subsp. enterica serovar typhimurium. The data set is classed as toxicity, organism-based. A digest of the protocol:
(§1)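 Direct plate incubation on minimal glucose agar (Vogel-Bonner E). Compound toxicity to the bacteria was checked first. DMSO solutions were tested at five consecutive 3-fold dilutions, starting from the highest non-toxic dose, in triplicate, without metabolic activation. DMSO served as negative control. Revertants were counted manually; mutagenic = revertants at least double the negative control at two or more consecutive doses.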

In data set [11] the test system is Salmonella typhimurium. Nature of the data set: Mutagenic activity in Salmonella typhimurium TA102 at 3.09 to 250 ug/plate by Ames test. As to conditions: salmonella enterica subsp. enterica serovar typhimurium. The format is toxicity, organism-based. A digest of the protocol:
as §1

In data set [12] the test system is Trypanosoma cruzi. The experiment in a line: Antitrypanosomal activity against Trypanosoma cruzi CL Brener infected in BALB/c mouse assessed as mouse survival at 107 umol/kg/day, po for 14 days administered in cholesterol/surfactant/phosphate buffer measured up to 60 days relative to control. The data set is classed as functional. A digest of the protocol:
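Infected male BALB/c mice (30 days old, 25–30 g) were gavaged daily from day 6 postinfection for 14 days. Vehicle was a microemulsion of 10% cholesterol, 10% surfactant (soya phosphatidylcholine/sodium oleate/polyoxyl-40 hydrogenated castor oil) and 80% phosphate buffer pH 7.4. n = 7/group, with vehicle controls. Tail-vein parasitemia was taken weekly for 60 days and mortality recorded.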

Data set [13] deals with Salmonella typhimurium. Nature of the data set: Mutagenic activity in Salmonella typhimurium TA98 at 5 to 400 ug/plate by Ames test in presence of mouse liver S9 fraction. The format is toxicity, organism-based. As to conditions: salmonella enterica subsp. enterica serovar typhimurium. A digest of the protocol:
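Ames plate-incorporation assay with S. typhimurium TA98 in Vogel-Bonner E minimal glucose agar. Toxicity toward the bacteria was checked first. DMSO solutions were run in triplicate at five consecutive third-dilutions, starting at the highest non-toxic dose. Positive controls were 4-nitro-o-phenylenediamine (20.0 μg/plate) and 2-aminofluorene (10.0 μg/plate); DMSO was the negative control. Revertants were counted manually. A compound was called mutagenic when revertants were at least twice the negative control at two or more consecutive doses.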

In data set [14] the test system is Salmonella typhimurium. Nature of the data set: Mutagenic activity in Salmonella typhimurium TA100 at 0.003 to 0.2 ug/plate by Ames test. As to conditions: salmonella enterica subsp. enterica serovar typhimurium. The data set is classed as toxicity, organism-based. A digest of the protocol:
as §1

Data set [15] in a line: Selectivity index, ratio of IC50 for mouse J774.1 cells to IC50 for Trypanosoma cruzi Sylvio X-10 amastigotes. As to conditions: read-out: Ratio IC50. The data set is classed as toxicity. A digest of the protocol: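 J774.1 macrophages grown in DMEM with 10% heat-inactivated FCS and allowed to attach 48 h, then exposed 48 h at 37 °C to 12.5–400.0 μM. Triplicates. MTT 0.1 mg/mL for 3 h, read at 560 nm; IC50 by linear regression against the solvent control. SI = IC50 J774.1 / parasite IC50 (Sylvio X-10 amastigotes or Tulahuen 2 epimastigotes, the latter measured by A600 growth inhibition at day 5).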

On to `Br.C=CCn1c(-c2ccc(Cl)cc2)cs\c1=N/N=C/C=C/c1ccco1.O`, for which, in the data set with Trypanosoma cruzi [1], the outcome was Active. In addition, the selectivity ratio was more than 1000 in data set [2] and more than 200 in [15]. Further, the Activity result in the data set with Salmonella typhimurium [3], in the data set on Salmonella typhimurium [10], with Salmonella typhimurium [11], in the data set on Salmonella typhimurium [13] and in the data set on Salmonella typhimurium [14] was “Non-toxic” each time. The Stability entry in data set [4] and in data set [8] was “Stable” each time. Besides, in data set [5], the Ratio IC50 was more than 234. Also, the Time with Trypanosoma cruzi [6] is 26 days. Moreover, the remaining at 1 h, 1000 µM in data set [7] was more than 95%. In the data set on Trypanosoma cruzi [9], the IC50 worked out at 1300 nM. Moreover, in the data set on Trypanosoma cruzi [12], the survival at 107 µmol/kg is 100%.

The IC50 is the concentration that inhibits the measured activity by half.
